From PubChem
rRNA inh HTS: selective bacterial rRNA inhibition in E. coli; E. coli WT GFP vs humanized-ribosome RFP mutants, fluorescence, 24 h; active compounds read low; DMSO median 0, no signal -100; GFP signal change (wild-type ribosome), % (test concentration not listed); hit rate 1.6% among 350,000; AID 720706;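 active = significant combined selectivity score with lowered wild-type GFP, culture density cut under 30%, mutant RFP and density less affected; inactive = any of these conditions unmet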
GSIS activator: primary screen for activators of insulin secretion dependent on glucose, INS-1E cells, GLuc reporter luminescence; INS-1E GLuc reporter insulin secretion, 2-3 h; activation, % at 16.6 µM; hit rate 0.61% among 370,000; AID 743287;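 active = lowest replicate activation of at least 40%, so every replicate reaches that level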;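 also: 0% = median of neutral control wells and 100% = median of IBMX positive control wells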
RAD52 inh: RAD52 (human) annealing inhibition; P43351; recombinant RAD52 DNA annealing, FRET fluorescence; inhibition, % at 18.7 µM; hit rate 0.46% among 360,000;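 active = every replicate showing at least 50% inhibition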
RAD54 branch: blocks human RAD54 Holliday junction branch migration | FAM/BHQ fluorescence | hit rate 0.14% among 360,000 | inhibition, % at 10.4 µM | Q92698 | AID 602329;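 active = mean normalized replicate activity at least 40 and at least half of replicates scoring 40 or more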;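 also: 0% = median of neutral control wells and 100% = median of positive control wells; inhibitors cause a drop in the FAM fluorescence signal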
MLL AF4-AF9 inh: MLL-AF4/AF9 protein interaction inhibition; AlphaScreen, biotin-AF4 peptide binding to FLAG-AF9; hit rate 0.47% among 350,000; P42568; inhibition, % at 10 µM;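 active = every replicate reaching a set inhibition limit, whatever the replicate mean, cut at about 25% in these data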;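 also: 0% = plate neutral control median and 100% = total signal loss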
E-sel inducer: induces E-selectin expression in human endothelial cells | HUVEC E-selectin immunofluorescence imaging; normalized: neutral wells 0, TNF-alpha wells 100 | activation, % at 7.58 µM | hit rate 0.37% among 260,000 | AID 686992;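 active = mean E-selectin-positive cell signal at least 10% of the positive control, reached in at least 60% of replicates, without over 20% cell loss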
Target sequence (P16581 whole entry, looked up): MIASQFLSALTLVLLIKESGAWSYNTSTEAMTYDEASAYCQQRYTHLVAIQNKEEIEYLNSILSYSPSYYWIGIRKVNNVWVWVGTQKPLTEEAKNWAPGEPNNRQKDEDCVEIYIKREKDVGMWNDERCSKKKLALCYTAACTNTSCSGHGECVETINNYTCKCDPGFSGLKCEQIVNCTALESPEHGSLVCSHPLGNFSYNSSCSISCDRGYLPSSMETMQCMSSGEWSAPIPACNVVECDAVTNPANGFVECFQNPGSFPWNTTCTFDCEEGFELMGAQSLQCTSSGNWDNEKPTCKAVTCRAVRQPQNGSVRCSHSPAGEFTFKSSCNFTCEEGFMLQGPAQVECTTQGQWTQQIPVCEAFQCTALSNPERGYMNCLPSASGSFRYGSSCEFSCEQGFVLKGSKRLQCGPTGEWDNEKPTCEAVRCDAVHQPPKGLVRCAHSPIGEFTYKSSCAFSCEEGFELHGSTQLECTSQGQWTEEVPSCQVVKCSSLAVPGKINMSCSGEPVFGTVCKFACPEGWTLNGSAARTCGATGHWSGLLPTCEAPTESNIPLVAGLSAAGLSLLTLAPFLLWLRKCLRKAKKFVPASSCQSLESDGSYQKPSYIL
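Assay system: HUVEC, human umbilical vein endothelial cells / Amount: 3,000 HUVEC/well / Controls: TNF-alpha positive control, DMSO neutral control / Compound dosing: single concentration / Medium: EGM-2 over gelatin coat / Evaluation: percent E-selectin-positive cells / Signal: immunofluorescence imaging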
Starred values were filed as active, the others as inactive; . = no result shown. Rows were chosen to be rich in hits. Some 2.6% of all compounds tested hit in one or more screens of this group.

SMILES	rRNA inh HTS	GSIS activator	RAD52 inh	RAD54 branch	MLL AF4-AF9 inh	E-sel inducer
O=C(Nc1ccc(C(=O)O)cc1)/C(=C\C=C\c1ccccc1)NC(=O)c1ccccc1Br	-16*	-42	-14	3	2	-2
CC1=[N+](C)c2c(ccc3cccnc23)C1(C)C	-37	-67	-38	.	29*	196*
CN(C)CC(=O)N[C@@H]1C=C[C@@H](CC(=O)NCc2ccc(Cl)cc2)O[C@@H]1CO	0	1	-8	4	-2	0
Cc1nc(N)nc2c1CCCC2	.	43*	.	3	-3	.
COc1ccc(CN2CCN(C(=O)c3cc(-c4cccnc4)nc4ccc(Cl)cc34)CC2)c(OC)c1OC	-23*	-10	-20	-3	8	.
COc1ccccc1N1CCN(C(=O)C(=O)c2cccc([N+](=O)[O-])c2)CC1	-5	3	-2	.	6	0
Cc1noc(C)c1NC(=O)Nc1ccc2c(c1)CC(=O)N([C@@H](C)CO)C[C@H](C)[C@@H](CN(C)CC1CC1)O2	-7	3	9	0	-15	0
COc1ccc(NC(=O)Nc2ccc3c(c2)C(=O)N([C@@H](C)CO)C[C@H](C)[C@H](CN(C)C(=O)CCCN(C)C)OCCCC[C@H](C)O3)cc1	-1	21	46	13	16	0
Cc1cc(-c2nn(-c3ccccc3F)cc2CNCCc2cnc[nH]2)c(C)s1	1	27	-17	3	29*	.
C[C@@H]1CN([C@H](C)CO)S(=O)(=O)c2ccc(-c3ccc(F)cc3)cc2O[C@@H]1CN(C)C(=O)C1CCC1	-10	-18	.	.	.	0
O=Cc1cc(N=Nc2ccc(S(=O)(=O)O)cc2)ccc1O	-20*	-17	-9	.	-5	10
COc1ccccc1-c1nnc(C2CCN(S(=O)(=O)c3cccc([N+](=O)[O-])c3)CC2)o1	-22*	-6	-8	3	6	.
Cn1cc(/C=C/C(=O)N2CCCC(C(=O)c3cccc(C(F)(F)F)c3)C2)cn1 (stereo unspecified)	-29*	-11	-22	3	-2	.
Cc1nnc(SCc2ccc(Cl)c(Cl)c2)s1	.	-5	-9	.	-6	0
NC(=O)N/N=C/c1sc(N2CCCCC2)nc1-c1cccs1	6	10	-6	-3	30*	.
COc1ccc(CN2CN(S(=O)(=O)c3cccs3)c3nc4ccccc4nc32)cc1	-42*	5	-26	.	4	7
C[C@@H]1CCCCO[C@@H](CN(C)CC2CC2)[C@@H](C)CN([C@H](C)CO)C(=O)c2cc(NC(=O)Nc3ccccc3)ccc2O1	4	1	38	4	7	0
O=C(N/N=C/c1ccc(O)cc1)c1cc(C23CC4CC(CC(C4)C2)C3)[nH]n1	-32*	-6	-6	.	0	.
CN(C)CCCN1c2ccccc2CCc2ccccc21	.	.	-8	-5	4	0
CC(C)(C)c1ccccc1OCCCCCn1ccnc1	-55*	7	23	.	7	2
CCOC(=O)c1sc(NC(=O)CN2C(=O)C3CC=CCC3C2=O)nc1C (stereo unspecified)	-1	-4	-6	9	-1	151*
CN(CC(=O)NCCCc1ccccc1)Cc1ccc(Br)cc1	-25	-9	-9	-22	-1	0
C[C@@H]1CN([C@H](C)CO)C(=O)c2cc(C#CCN(C)C)cnc2O[C@H]1CN(C)Cc1ccc(-c2ccccc2)cc1	1	11	-1	-3	27*	0
C[C@@H]1CN([C@H](C)CO)C(=O)c2cc(NS(=O)(=O)c3ccc(Cl)cc3)ccc2O[C@@H](C)CCCCO[C@@H]1CN(C)Cc1ccc2c(c1)OCO2	5	-15	33	-7	0	.
CCN(CC)S(=O)(=O)c1ccc(/C=C/C(=O)Nc2cccc(F)c2)cc1	-17*	-16	-18	4	7	.
SMILES	rRNA inh HTS	GSIS activator	RAD52 inh	RAD54 branch	MLL AF4-AF9 inh	E-sel inducer
COc1ccc(O)c(-c2cc(C(F)(F)C(F)F)nc(-c3ccccc3)n2)c1	.	.	.	5	.	.
COc1cc(OC)c(C(=O)OCC(=O)Nc2cccc(S(=O)(=O)NC3=NCCCCC3)c2)cc1OC	.	.	-10	2	2	1
CO[C@@H]1CN(C)C(=O)c2cc(NS(C)(=O)=O)ccc2OC[C@H](C)N(C(=O)C2CCCCC2)C[C@H]1C	2	-3	0	6	-2	0
O=C(C[C@H]1CC[C@@H](NC(=O)c2ccccc2)[C@H](CO)O1)NCc1ccc(Oc2ccccc2)cc1	-7	-1	2	7	-2	0
O=C(Nc1ccc(NC(=O)N2CCN(c3ccccc3O)CC2)cc1)N1CCN(c2ccccc2O)CC1	-20*	-7	-19	0	2	1
C[C@H]1CN([C@@H](C)CO)C(=O)Cc2cc(NC(=O)Cc3cn(C)c4ccccc34)ccc2O[C@@H]1CN(C)C(=O)NC1CCCCC1	-1	0	-8	1	-1	.
O=C1CCC[C@@H]2c3[nH]c4ccccc4c3CCN12	.	.	-6	1	4	.
Cc1nc2ccccc2c(=O)n1CCCN1CCOCC1	14	40*	-6	.	0	.
CN1c2ccc(Br)cc2[C@@H]2[C@@H](CCN2C(=O)Cc2cccnc2)[C@@H]1CO	-3	3	-3	3	-7	1
C[C@H](CO)N1C[C@H](C)[C@H](CN(C)S(=O)(=O)c2cccs2)OCCCC[C@H](C)Oc2ccc(NC(=O)C3CCCCC3)cc2C1=O	-1	-9	-33	-3	-2	1
CCC(=O)N(C)C[C@H]1Oc2cc(C#Cc3ccncc3)ccc2S(=O)(=O)N([C@@H](C)CO)C[C@H]1C	-2	4	-4	6	-6	0
COc1ccccc1CN1CC(C(=O)N(C)CCCn2nc(C)cc2C)CCC1=O (stereo unspecified)	-1	8	-6	-9	-2	0
O=C(C[C@H]1CC[C@@H](NS(=O)(=O)c2ccc(F)cc2)[C@@H](CO)O1)NCCc1ccncc1	-2	11	-8	3	0	0
CCCn1cc(S(=O)(=O)c2ccc(Cl)cc2)c(=O)c2cc(OC)ccc21	-28*	4	-11	6	0	.
COc1ccc(C(C)=NNc2ccc([N+](=O)[O-])cc2S(=O)(=O)Nc2ccccc2C(=O)O)c(OC)c1	-20*	-17	-22	4	7	-1
O=C(Nc1ccc([N+](=O)[O-])cc1)c1ccc(S(=O)(=O)N2CCCC2)cc1	10	1	-3	-10	-2	.
Cc1nc(SCC(=O)N(C)C2CCCCC2)[nH]c(=O)c1Cc1ccccc1	-26*	-26	-16	-4	.	.
CCOc1ccc(/C=N/NC(=O)c2cc(-c3ccco3)nc3ccccc23)cc1	.	69*	.	.	.	.
COc1cc(OC)c2c3c(c(C4CCCCC4)nc2c1)CCCC3	-1	0	-11	-1	1	2
